{"data": "Measurements gathered from unrelated publications", "target": "Aurora kinase A (AURKA, Homo sapiens, UniProt O14965)", "One construct used (O14965 1-403)": "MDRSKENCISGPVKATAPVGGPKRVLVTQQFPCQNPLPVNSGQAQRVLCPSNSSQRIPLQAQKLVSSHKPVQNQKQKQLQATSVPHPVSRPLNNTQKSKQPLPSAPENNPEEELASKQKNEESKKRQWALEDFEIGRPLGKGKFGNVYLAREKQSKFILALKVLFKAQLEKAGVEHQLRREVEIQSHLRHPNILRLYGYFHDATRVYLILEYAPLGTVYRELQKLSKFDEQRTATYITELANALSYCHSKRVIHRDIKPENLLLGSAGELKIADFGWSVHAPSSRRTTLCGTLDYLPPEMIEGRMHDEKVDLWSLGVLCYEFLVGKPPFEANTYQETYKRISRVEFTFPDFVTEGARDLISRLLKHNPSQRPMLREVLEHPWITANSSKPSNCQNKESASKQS", "note": "Each line is one published result; the experiments were not run side by side."}
{"Structure (SMILES)": "CN(CCCC(F)(F)F)c1nccc(-c2cnn3ncccc23)n1", "assay": "binding", "conditions": "1 µM", "remaining binding [%]": 90}
{"Structure (SMILES)": "FC(F)(F)c1ccc2c(c1)nc(-c1cccnc1)n2C1CC1", "assay": "cell-free assay, competition with immobilised ligand", "conditions": "1 µM", "remaining binding [%]": 98}
{"Structure (SMILES)": "CN(C)c1ncc(F)c(-c2cnn3ncccc23)n1", "assay": "binding", "conditions": "1 µM", "remaining binding [%]": 100}
{"Structure (SMILES)": "CC(C)(C)c1ccc(-c2nc(CBr)nn2-c2cccc(O)c2)cc1", "assay": "cell-free assay, competition with immobilised ligand", "conditions": "10 µM", "remaining binding [%]": 91}
{"Structure (SMILES)": "c1cnn2ncc(-c3ccnc(N4CCC45COC5)n3)c2c1", "assay": "binding", "conditions": "1 µM", "remaining binding [%]": 90}
{"Structure (SMILES)": "COc1cc(C(=O)N2CCC(N3CCN(C)CC3)CC2)ccc1Nc1ncc2c(n1)N(C)c1ccccc1C(=O)N2C", "assay": "binding, competition with immobilised ligand", "conditions": "10 µM", "remaining binding [%]": 1.2}
{"Structure (SMILES)": "CCC(=O)N[C@H]1CC[C@@H](C(=O)N(C)c2ccc(-c3nc4ccccc4o3)cc2)C1", "assay": "cell-free assay, competition with immobilised ligand", "conditions": "1 µM", "remaining binding [%]": 43}
{"Structure (SMILES)": "COc1ccnn2ncc(-c3ccnc(N(C)C)n3)c12", "assay": "binding", "conditions": "1 µM", "remaining binding [%]": 93}
{"Structure (SMILES)": "C[C@@H]1CN(c2ccc3ncc(-c4ccc5[nH]nc(C6CC6)c5c4)n3n2)C[C@H](C)O1", "assay": "binding, competition with immobilised ligand", "conditions": "50 nM", "remaining binding [%]": 87}
{"Structure (SMILES)": "C[C@@H]1CCN(c2nccc(-c3cnn4ncccc34)n2)C1", "assay": "binding", "conditions": "1 µM", "remaining binding [%]": 92}
{"Structure (SMILES)": "O=C(c1ccc(Nc2ncc(Cl)c(-c3ccc(Cl)s3)n2)cc1)N1CCC(N2CCCC2)CC1", "assay": "binding, competition with immobilised ligand", "conditions": "1 µM", "remaining binding [%]": 1.9}
{"Structure (SMILES)": "C[C@H](c1ccc(F)cc1)N(Cc1cccc(C(=O)O)c1)C(=O)c1cnc2ccccc2c1", "assay": "cell-free assay, competition with immobilised ligand", "conditions": "1 µM", "remaining binding [%]": 100}
{"Structure (SMILES)": "COc1cnc(Nc2cccc(S(N)(=O)=O)c2)nc1N1CCN(c2ccccc2)C(=O)C1", "assay": "binding, competition with immobilised ligand", "conditions": "1 µM", "remaining binding [%]": 80}
{"Structure (SMILES)": "C=CC(=O)N1CCC(C(=O)NCC(=O)N2CCN(c3nc(-c4cnc(N)nc4C(F)F)nc(N4CCOCC4)n3)CC2)CC1", "assay": "binding, competition with immobilised ligand", "conditions": "1 µM", "remaining binding [%]": 96}
{"Structure (SMILES)": "O=c1nc(-c2ccccn2)sc2ccccc12", "assay": "cell-free assay, competition with immobilised ligand", "conditions": "1 µM", "remaining binding [%]": 87}
{"Structure (SMILES)": "N#Cc1ccccc1CSc1nnc2c(n1)[nH]c1ccccc12", "assay": "binding, competition with immobilised ligand", "conditions": "10 µM", "remaining binding [%]": 100}
{"Structure (SMILES)": "O=C(Nc1c[nH]nc1C(=O)NC1CCNCC1)c1cc(F)cc(F)c1", "assay": "binding, competition with immobilised ligand", "conditions": "1 µM", "remaining binding [%]": 100}
{"Structure (SMILES)": "O=C(Nc1cccnn1)N1CC(C/C=C/c2cncc(Oc3ccc(C(F)(F)F)cn3)n2)C1", "assay": "cell-free assay, competition with immobilised ligand", "conditions": "1 µM", "remaining binding [%]": 100}
{"Structure (SMILES)": "FC(F)(F)Oc1cccc(-c2cnc3ccc(-c4ccncc4)nn23)c1", "assay": "cell-free assay, competition with immobilised ligand", "conditions": "5 µM", "remaining binding [%]": 91}
{"Structure (SMILES)": "CSc1cccnc1N1CCN(Cc2nc3ccccc3[nH]2)CC1", "assay": "cell-free assay, competition with immobilised ligand", "conditions": "1 µM", "remaining binding [%]": 74}
{"Structure (SMILES)": "O=C(NCCCN1CCOCC1)c1ccc(Nc2nccc(-c3cc4ccccc4s3)n2)cc1", "assay": "binding, competition with immobilised ligand", "conditions": "1 µM", "remaining binding [%]": 55}
{"Structure (SMILES)": "CN(c1nccc(-c2cnn3ncccc23)n1)C1CC1", "assay": "binding", "conditions": "1 µM", "remaining binding [%]": 84}
{"Structure (SMILES)": "Cc1cnc(Nc2ccc(C(=O)N3CCC(N4CCCC4)CC3)cc2)nc1-c1cc2ccccc2s1", "assay": "binding, competition with immobilised ligand", "conditions": "1 µM", "remaining binding [%]": 2}
{"Structure (SMILES)": "N[C@H]1CCN(c2nccc(-c3cnn4ncccc34)n2)C1", "assay": "binding", "conditions": "1 µM", "remaining binding [%]": 97}
{"Structure (SMILES)": "COCCOc1nc(-c2ccc(Cl)nc2)nc2c1CN(C(=O)c1ncn3ccccc13)CC2", "assay": "cell-free assay, competition with immobilised ligand", "conditions": "0.1 µM", "remaining binding [%]": 81}
